ChEMBL document CHEMBL4138312 (J Med Chem, 2018)

What was measured:
[1] = target: Tyrosine-protein kinase JAK2 (Homo sapiens, UniProt O60674); test: Inhibition of recombinant human JAK2 (831 to 1132 residues) expressed in insect cells using 5FAM-GEEPLYWSFPAKKK-NH2 as substrate after 10 mins by caliper assay
Outline: (§1)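 Biochemical kinase inhibition IC50 measured at 5 mM ATP. Values are the geometric mean of at least two independent experiments.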

[2] = target: T1, Tyrosine-protein kinase JAK3 (Homo sapiens, UniProt P52333); test: Inhibition of recombinant human JAK3 (781 to 1124 residues) expressed in insect cells using 5FAM-GEEPLYWSFPAKKK-NH2 as substrate after 10 mins by caliper assay; outline: as §1
T1 sequence (P52333 whole entry): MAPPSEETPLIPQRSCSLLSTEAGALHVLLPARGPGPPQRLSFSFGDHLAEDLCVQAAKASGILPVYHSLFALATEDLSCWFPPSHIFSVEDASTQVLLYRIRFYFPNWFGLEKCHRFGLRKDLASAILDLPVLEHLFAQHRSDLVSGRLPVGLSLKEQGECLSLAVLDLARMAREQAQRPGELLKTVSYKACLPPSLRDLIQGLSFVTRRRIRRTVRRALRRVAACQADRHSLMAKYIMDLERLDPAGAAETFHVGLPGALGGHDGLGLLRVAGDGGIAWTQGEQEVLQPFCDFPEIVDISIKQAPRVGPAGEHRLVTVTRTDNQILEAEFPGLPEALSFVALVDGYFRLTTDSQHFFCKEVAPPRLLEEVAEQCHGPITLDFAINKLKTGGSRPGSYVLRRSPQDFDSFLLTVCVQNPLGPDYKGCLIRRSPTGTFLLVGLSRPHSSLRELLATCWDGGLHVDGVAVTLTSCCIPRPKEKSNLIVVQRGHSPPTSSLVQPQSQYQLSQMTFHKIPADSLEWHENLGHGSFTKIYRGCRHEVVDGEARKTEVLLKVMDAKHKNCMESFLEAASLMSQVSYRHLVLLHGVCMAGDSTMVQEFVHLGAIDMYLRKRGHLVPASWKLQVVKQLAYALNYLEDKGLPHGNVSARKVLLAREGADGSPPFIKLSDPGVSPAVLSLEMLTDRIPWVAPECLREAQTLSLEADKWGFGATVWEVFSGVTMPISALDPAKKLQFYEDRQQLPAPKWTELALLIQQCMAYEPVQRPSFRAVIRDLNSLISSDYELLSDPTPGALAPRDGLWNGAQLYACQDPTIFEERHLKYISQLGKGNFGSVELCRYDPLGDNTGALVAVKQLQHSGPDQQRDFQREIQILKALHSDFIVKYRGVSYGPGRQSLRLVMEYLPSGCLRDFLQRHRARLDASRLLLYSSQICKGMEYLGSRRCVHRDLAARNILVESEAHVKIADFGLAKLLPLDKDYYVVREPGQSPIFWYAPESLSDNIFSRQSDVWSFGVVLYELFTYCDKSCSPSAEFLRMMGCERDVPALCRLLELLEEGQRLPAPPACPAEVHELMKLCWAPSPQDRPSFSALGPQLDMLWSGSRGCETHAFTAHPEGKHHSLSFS

[3] = target: T2, Tyrosine-protein kinase JAK1 (Homo sapiens, UniProt P23458); test: Inhibition of JAK1 in human NCI-H1975 cells assessed as reduction in STAT3 phosphorylation after 1 hr by ELISA; assay type: cell-based
T2 sequence (P23458 whole entry): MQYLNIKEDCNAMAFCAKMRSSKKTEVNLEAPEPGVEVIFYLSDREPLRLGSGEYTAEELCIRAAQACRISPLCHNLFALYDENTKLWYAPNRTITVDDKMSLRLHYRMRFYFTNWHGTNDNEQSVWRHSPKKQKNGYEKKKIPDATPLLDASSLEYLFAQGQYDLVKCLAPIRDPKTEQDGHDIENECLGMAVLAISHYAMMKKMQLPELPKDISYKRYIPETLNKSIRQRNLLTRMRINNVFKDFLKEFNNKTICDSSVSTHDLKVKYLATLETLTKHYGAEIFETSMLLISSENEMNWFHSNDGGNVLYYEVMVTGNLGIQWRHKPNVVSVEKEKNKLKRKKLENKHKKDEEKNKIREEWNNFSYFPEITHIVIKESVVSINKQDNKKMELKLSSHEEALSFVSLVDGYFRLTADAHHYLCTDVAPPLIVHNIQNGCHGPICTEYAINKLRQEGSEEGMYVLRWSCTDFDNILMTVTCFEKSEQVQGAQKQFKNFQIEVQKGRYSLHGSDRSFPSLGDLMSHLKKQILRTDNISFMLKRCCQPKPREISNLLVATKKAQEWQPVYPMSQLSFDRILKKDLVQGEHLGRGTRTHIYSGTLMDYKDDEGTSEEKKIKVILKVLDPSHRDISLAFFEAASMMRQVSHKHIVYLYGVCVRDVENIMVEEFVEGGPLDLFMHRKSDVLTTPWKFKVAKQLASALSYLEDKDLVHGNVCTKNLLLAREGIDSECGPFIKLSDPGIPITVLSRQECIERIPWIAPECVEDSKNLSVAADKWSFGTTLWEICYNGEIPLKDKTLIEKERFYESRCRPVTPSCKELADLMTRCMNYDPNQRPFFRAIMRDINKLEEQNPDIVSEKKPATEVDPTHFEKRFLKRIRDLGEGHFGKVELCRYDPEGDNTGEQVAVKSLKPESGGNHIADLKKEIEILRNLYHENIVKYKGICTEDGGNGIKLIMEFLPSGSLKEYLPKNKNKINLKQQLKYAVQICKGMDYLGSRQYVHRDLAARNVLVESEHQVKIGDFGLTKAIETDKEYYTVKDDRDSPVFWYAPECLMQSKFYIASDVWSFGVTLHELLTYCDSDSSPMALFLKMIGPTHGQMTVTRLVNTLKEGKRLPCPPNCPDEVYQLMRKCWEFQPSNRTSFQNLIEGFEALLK
Outline: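 Cellular mode-of-action assay in NCI-H1975 cells, read as inhibition of STAT3 phosphorylation. EC50 was derived.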

[4] = target: T2, Tyrosine-protein kinase JAK1; test: Inhibition of cytoplasmic recombinant human GST-tagged JAK1 (886 to 1154 residues) expressed in baculovirus at 1 uM
Outline: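 Single-concentration screen at 1 μM across a panel of 386 kinases to profile broad kinase selectivity.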

JAK2 = JAK2 (Homo sapiens, UniProt O60674); test: Inhibition of catalytic recombinant human GST-tagged JAK2 expressed in baculovirus at 1 uM
Sequence of JAK2 (O60674 whole entry): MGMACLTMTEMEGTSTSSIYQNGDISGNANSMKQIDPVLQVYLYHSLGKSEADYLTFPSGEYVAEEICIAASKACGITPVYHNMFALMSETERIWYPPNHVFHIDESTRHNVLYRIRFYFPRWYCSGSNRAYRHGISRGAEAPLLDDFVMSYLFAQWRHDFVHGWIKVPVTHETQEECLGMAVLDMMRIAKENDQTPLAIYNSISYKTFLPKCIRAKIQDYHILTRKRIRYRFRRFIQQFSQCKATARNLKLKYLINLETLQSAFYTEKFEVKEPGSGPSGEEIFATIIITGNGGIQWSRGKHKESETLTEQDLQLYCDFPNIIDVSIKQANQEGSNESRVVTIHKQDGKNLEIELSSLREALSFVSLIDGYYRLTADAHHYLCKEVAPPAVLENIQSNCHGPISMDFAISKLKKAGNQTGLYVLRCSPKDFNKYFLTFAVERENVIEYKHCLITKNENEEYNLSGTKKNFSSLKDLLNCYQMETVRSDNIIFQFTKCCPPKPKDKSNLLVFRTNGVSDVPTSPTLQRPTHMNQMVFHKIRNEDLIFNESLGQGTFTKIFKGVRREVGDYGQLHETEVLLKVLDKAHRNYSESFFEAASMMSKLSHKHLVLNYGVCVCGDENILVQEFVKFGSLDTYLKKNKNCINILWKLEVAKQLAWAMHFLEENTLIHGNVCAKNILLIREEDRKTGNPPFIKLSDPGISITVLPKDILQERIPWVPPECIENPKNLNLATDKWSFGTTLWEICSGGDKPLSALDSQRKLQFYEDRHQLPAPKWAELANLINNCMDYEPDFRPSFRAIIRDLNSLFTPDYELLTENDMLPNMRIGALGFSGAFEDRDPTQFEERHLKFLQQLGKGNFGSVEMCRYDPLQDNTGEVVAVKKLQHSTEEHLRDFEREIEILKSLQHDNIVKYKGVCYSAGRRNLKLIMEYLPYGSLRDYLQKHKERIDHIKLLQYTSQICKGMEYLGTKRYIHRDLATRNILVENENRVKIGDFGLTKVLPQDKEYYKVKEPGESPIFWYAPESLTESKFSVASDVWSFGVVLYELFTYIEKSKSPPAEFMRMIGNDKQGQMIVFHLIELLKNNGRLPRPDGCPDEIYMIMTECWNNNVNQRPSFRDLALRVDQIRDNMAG
Outline: (§2)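 Kinase panel of 386 kinases, each screened at a single concentration of 1 μM.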

[5] = target: Leucine-rich repeat serine/threonine-protein kinase 2 (Homo sapiens) (UniProt Q5S007); test: Inhibition of recombinant human full length GST-tagged catalytic LRRK2 expressed in baculovirus at 1 uM; outline: as §2
Sequence of Leucine-rich repeat serine/threonine-protein kinase 2 (Homo sapiens) (Q5S007 whole entry): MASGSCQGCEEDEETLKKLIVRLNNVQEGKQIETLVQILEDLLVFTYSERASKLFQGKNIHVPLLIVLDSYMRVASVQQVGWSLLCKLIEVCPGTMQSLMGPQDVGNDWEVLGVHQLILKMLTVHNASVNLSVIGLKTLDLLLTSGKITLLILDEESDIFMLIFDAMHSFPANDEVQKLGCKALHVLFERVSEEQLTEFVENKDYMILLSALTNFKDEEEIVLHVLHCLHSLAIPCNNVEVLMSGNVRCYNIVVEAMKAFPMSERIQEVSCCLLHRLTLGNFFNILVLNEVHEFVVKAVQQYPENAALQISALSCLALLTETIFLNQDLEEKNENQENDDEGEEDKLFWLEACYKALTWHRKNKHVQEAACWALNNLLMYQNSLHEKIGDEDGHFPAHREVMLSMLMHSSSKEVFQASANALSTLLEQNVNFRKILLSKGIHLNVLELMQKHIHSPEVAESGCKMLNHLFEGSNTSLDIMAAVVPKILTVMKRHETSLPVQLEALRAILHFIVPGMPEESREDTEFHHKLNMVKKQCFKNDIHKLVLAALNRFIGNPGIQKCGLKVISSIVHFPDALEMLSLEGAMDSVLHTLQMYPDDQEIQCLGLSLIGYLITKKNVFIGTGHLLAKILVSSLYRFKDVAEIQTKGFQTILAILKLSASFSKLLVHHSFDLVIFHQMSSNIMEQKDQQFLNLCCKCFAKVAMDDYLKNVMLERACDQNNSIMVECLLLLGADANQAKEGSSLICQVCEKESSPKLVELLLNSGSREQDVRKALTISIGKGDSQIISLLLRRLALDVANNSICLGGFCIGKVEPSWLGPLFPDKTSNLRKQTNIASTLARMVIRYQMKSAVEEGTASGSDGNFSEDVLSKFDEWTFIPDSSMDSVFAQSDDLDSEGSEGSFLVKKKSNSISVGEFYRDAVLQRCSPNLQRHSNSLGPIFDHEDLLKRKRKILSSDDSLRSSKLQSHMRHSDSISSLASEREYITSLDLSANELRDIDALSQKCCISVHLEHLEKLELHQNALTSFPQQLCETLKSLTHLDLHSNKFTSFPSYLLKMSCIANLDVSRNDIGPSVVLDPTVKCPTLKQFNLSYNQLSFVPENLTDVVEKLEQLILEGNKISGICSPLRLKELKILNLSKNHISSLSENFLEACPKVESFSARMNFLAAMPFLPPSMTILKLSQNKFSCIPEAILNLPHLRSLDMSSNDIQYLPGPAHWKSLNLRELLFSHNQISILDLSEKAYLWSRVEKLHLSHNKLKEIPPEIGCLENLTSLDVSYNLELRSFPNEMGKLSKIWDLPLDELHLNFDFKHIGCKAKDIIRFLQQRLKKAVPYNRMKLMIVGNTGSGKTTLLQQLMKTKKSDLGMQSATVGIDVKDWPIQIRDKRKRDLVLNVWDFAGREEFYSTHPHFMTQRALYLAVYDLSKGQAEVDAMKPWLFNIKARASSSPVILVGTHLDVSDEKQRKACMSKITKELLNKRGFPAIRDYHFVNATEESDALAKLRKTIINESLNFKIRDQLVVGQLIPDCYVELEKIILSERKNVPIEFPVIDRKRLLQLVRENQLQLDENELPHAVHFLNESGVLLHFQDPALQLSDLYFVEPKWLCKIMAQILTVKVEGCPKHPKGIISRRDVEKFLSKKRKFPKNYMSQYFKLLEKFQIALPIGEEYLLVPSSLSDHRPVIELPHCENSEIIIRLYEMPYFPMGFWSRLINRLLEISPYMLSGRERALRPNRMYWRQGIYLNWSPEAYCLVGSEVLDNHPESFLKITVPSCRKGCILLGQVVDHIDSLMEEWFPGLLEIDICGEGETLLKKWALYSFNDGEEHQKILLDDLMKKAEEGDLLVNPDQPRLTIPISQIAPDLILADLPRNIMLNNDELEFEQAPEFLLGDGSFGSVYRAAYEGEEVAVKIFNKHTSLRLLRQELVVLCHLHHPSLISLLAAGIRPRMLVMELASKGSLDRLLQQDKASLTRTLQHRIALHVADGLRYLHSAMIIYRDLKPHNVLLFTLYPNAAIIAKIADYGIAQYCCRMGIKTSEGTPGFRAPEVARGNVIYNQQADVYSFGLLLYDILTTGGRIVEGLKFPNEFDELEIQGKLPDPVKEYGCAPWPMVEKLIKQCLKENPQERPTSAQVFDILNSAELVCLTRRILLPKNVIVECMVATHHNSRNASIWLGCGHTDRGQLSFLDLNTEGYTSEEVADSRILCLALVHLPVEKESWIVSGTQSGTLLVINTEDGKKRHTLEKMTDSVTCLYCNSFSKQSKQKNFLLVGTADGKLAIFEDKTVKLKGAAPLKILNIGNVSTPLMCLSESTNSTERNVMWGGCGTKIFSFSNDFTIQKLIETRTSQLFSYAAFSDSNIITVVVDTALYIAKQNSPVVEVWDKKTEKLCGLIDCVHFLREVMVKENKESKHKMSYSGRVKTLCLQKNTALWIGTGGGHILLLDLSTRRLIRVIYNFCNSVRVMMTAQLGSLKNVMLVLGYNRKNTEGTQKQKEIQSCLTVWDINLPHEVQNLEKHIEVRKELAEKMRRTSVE

[6] = Clearance in CD1 mouse at 3 mg/kg, iv by LC/MS/MS analysis; assay type: ADME, organism-based; details: in vivo
Outline: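 Mouse pharmacokinetics after a single iv dose of 3 mg/kg in 10% HPbCD + 5% dextrose in WFI at pH 4. Plasma clearance, half-life and steady-state volume of distribution were derived.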

[7] = AUC in CD1 mouse at 10 mg/kg, po by LC/MS/MS analysis; assay type: ADME, organism-based; details: in vivo
Outline: (§3)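 Mouse pharmacokinetics after oral dosing at 10 or 50 mg/kg. The 10 mg/kg dose was given in 10% HPbCD + 5% dextrose in WFI at pH 4. The 50 mg/kg dose was given in 5% SBECD in WFI at pH 2. Plasma exposure (AUC), half-life and oral bioavailability were derived.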

[8] = AUC in CD1 mouse at 50 mg/kg, po administered via gavage by LC/MS/MS analysis; assay type: ADME, organism-based; details: in vivo; outline: as §3
Mus musculus = test: In vivo inhibition of JAK1 in tumors of human NCI-H1975 cells xenografted in NCr nude mouse assessed as decrease in STAT3 phosphorylation at 50 mg/kg, po after 2 hrs by ELISA; assay type: functional, organism-based
Outline: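 NCI-H1975 xenograft-bearing mice received single oral gavage doses of 1, 3, 10, 30, 50 or 100 mg/kg. Animals were sacrificed at 2 h, with an extra 6 h group at 50 mg/kg. Tumour pSTAT3 was measured as % inhibition, and plasma drug concentration was measured in parallel. Significance was tested by Student's t-test versus vehicle control.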

[9] = Protein binding in CD1 mouse plasma assessed as unbound fraction; assay type: ADME, cell-free

Sequence of Tyrosine-protein kinase JAK2 (O60674 whole entry, the tested form may be a part): as the sequence (O60674 whole entry) above

IC50 [1]: > 30 µM | IC50 [2]: > 30 µM | EC50 [3]: 0.03 µM | inhibition [4]: 100% | inhibition at 1 µM (JAK2): 31% | inhibition [5]: 71% | clearance [6]: 68.7 mL/min/kg | AUC [7]: 2.65 µM·h | AUC [8]: 18.9 µM·h | fraction unbound [9]: 0.15
Compound: CC[C@@H](C)Nc1nc(Nc2cc(N3C[C@@H]4C[C@H]3CN4C)cnc2F)ncc1C
inhibition (Mus musculus): Dose-dependent effect
